Source: ChEMBL document CHEMBL3108749, “Discovery of a non-estrogenic irreversible inhibitor of 17β-hydroxysteroid dehydrogenase type 1 from 3-substituted-16β-(m-carbamoylbenzyl)-estradiol derivatives” (J Med Chem, 2014)

Assays:
MCF7 [1] = assay: Cytotoxicity against human estrogen-starved estrogen-sensitive MCF7 cells assessed as cell growth at 0.1 uM after 7 days by MTS assay relative to control; format: functional; conditions: MCF7, 168 h, read-out: Activity
Procedure, shortened: (§1)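 MCF-7 (DMEM-F12) or T-47D (RPMI) cells are kept in medium with insulin (50 ng/mL) and 5% dextran-coated charcoal-treated FBS, seeded at 3000 cells/well. After 48 h, medium is replaced with medium containing compound, renewed every two days, and cells grow seven days. Growth is read by CellTiter 96 aqueous (MTS) assay as % proliferation vs basal control (0%). Scored −/+/++/+++ bands.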

[2] = target: T1, 17-beta-hydroxysteroid dehydrogenase type 1 (Homo sapiens) (UniProt P14061); assay: Inhibition of 17-beta HSD1 in human T47D cells assessed as transformation of [14C]E1 to [14C]E2 at 0.1 uM after 24 hrs by thin layer chromatography; format: cell-based
T1 sequence (whole entry): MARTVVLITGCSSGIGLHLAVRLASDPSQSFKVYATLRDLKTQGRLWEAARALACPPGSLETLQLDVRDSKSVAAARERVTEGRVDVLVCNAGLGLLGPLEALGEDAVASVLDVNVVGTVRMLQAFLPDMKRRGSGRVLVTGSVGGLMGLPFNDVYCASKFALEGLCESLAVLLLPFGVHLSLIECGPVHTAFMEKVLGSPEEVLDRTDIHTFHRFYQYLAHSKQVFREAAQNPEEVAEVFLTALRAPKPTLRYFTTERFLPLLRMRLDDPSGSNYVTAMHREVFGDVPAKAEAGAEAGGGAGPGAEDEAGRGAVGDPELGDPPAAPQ
Procedure, shortened: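 T-47D cells (endogenous 17β-HSD1) are seeded at 3000 cells/well in RPMI with insulin (50 ng/mL) and 5% charcoal-stripped FBS. After 24 h, compound (from EtOH stock, 0.1 μM final) is added with [14C]-E1 (60 nM) for 24 h. Steroids are extracted into diethyl ether, separated by silica TLC (toluene/acetone 4:1) and quantified. Mean ± SD of ≥2 independent experiments in triplicate.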

MCF7 [3] = assay: Cytotoxicity against human estrogen-starved estrogen-sensitive MCF7 cells assessed as cell growth at 1 uM after 7 days by MTS assay relative to control; format: functional; conditions: MCF7, 168 h, read-out: Activity; procedure, shortened: as §1
T47D [4] = assay: Cytotoxicity against human estrogen-starved estrogen-sensitive T47D cells assessed as cell growth at 0.1 uM after 7 days by MTS assay relative to control; format: functional; conditions: 168 h, read-out: Activity; procedure, shortened: as §1
T47D [5] = assay: Cytotoxicity against human estrogen-starved estrogen-sensitive T47D cells assessed as cell growth at 1 uM after 7 days by MTS assay relative to control; format: functional; conditions: 168 h, read-out: Activity; procedure, shortened: as §1
Cytochrome P450 3A4 = Cytochrome P450 3A4 (Homo sapiens, UniProt P08684); assay: Inhibition of CYP3A4 (unknown origin) by fluorescence assay; format: ADME
Procedure, shortened: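 Commercial CYP3A4 kit with dibenzylfluorescein as substrate, read by fluorescence of its enzymatic product. Compound dissolved in DMSO/acetonitrile (5:95). IC50 from means of at least two experiments in triplicate.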

[6] = target: T2, 17-beta-hydroxysteroid dehydrogenase type 2 (Homo sapiens) (UniProt P37059); assay: Inhibition of 17-beta HSD2 (unknown origin) transfected in HEK293 cells using [14C]E2 as substrate at 10 uM; format: cell-based
T2 sequence (whole entry): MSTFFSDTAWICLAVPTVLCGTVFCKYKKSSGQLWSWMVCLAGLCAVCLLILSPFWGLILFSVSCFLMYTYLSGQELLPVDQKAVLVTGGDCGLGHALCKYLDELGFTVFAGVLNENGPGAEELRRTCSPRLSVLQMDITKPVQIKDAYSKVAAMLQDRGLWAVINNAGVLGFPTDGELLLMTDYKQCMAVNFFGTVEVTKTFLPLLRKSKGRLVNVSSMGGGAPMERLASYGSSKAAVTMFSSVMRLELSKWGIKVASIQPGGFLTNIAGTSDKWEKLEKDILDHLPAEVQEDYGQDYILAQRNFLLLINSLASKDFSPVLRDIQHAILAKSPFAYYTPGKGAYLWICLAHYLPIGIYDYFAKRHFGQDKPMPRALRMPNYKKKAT
Procedure, shortened: (§2)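 Stably transfected HEK-293 cells in stripped-serum MEM with G418 and insulin, seeded 48 h. Then treated with compound in DMSO (<0.5% final) plus 60 nM substrate: [14C]-E2 for 17β-HSD2, [14C]-E1 for 17β-HSD7 and 17β-HSD12. Stopped at 12–25% substrate conversion; ether extraction, TLC, radiolabel quantification; triplicates, at least two experiments.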

[7] = target: T3, Very-long-chain 3-oxoacyl-CoA reductase (Homo sapiens) (UniProt Q53GQ0); assay: Inhibition of 17-beta HSD12 (unknown origin) transfected in HEK293 cells using [14C]E1 as substrate at 10 uM; format: cell-based; procedure, shortened: as §2
T3 sequence (whole entry): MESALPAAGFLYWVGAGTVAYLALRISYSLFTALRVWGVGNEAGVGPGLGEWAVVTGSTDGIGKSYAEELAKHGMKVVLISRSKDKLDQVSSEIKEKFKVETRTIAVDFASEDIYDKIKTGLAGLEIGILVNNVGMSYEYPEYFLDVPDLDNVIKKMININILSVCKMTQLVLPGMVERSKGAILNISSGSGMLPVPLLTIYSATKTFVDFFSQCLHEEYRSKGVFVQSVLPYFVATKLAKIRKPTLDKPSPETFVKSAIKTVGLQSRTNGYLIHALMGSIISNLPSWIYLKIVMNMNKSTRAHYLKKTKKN

[8] = target: T4, 3-keto-steroid reductase/17-beta-hydroxysteroid dehydrogenase 7 (Homo sapiens) (UniProt P56937); assay: Inhibition of 17-beta HSD7 (unknown origin) transfected in HEK293 cells using [14C]E1 as substrate at 10 uM; format: cell-based; procedure, shortened: as §2
T4 sequence (whole entry): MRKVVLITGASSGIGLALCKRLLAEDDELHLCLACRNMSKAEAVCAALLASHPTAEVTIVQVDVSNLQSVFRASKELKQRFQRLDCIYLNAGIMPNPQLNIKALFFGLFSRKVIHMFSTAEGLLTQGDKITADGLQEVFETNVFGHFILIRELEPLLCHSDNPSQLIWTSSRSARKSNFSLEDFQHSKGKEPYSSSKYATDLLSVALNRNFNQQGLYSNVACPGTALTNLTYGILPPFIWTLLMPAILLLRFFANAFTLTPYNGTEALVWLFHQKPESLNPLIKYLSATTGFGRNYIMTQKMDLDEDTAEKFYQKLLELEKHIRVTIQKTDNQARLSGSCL

Cytochrome P450 3A4, sequence (P08684 whole entry): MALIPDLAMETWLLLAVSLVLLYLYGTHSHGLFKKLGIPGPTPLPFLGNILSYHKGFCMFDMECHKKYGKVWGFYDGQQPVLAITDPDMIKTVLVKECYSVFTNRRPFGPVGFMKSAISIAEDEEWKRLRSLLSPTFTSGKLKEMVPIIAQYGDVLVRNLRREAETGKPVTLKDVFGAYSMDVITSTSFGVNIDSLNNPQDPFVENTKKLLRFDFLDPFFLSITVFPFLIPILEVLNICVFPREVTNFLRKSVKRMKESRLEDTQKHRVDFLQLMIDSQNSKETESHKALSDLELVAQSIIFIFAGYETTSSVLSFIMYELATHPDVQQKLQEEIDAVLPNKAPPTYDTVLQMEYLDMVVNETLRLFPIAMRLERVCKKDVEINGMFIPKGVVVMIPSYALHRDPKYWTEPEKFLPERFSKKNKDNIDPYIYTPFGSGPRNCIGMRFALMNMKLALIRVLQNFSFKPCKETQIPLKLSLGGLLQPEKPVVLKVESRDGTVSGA

Row | Compound | inhibition [2] [%] | percent proliferation above basal control at 0.1 µM (MCF7 [1]) [%] | percent proliferation above basal control at 1 µM (MCF7 [3]) [%] | further results
1 | C[C@]12CC[C@@H]3c4ccc(CN)cc4CC[C@H]3[C@@H]1C[C@H](Cc1cccc(C(N)=O)c1)[C@@H]2O | 44 | > 30 | > 30 | –
2 | C[C@]12CC[C@@H]3c4ccc(N)cc4CC[C@H]3[C@@H]1C[C@H](Cc1cccc(C(N)=O)c1)[C@@H]2O | 31 | 0 | 5 | –
3 | C[C@]12CC[C@@H]3c4ccc(CN5CCCC5)cc4CC[C@H]3[C@@H]1C[C@H](Cc1cccc(C(N)=O)c1)[C@@H]2O | 10 | 0 | 5 | –
4 | C[C@]12CC[C@@H]3c4ccc(CCO)cc4CC[C@H]3[C@@H]1C[C@H](Cc1cccc(C(N)=O)c1)[C@@H]2O | 18 | 5 | 5 | –
5 | C[C@]12CC[C@@H]3c4ccc(F)cc4CC[C@H]3[C@@H]1C[C@H](Cc1cccc(C(N)=O)c1)[C@@H]2O | 10 | 0 | 5 | –
6 | C[C@]12CC[C@@H]3c4ccc(CO)cc4CC[C@H]3[C@@H]1C[C@H](Cc1cccc(C(N)=O)c1)[C@@H]2O | – | 0 | 5 | –
7 | C[C@]12CC[C@@H]3c4ccc(CBr)cc4CC[C@H]3[C@@H]1C[C@H](Cc1cccc(C(N)=O)c1)[C@@H]2O | 30 | 0 | 0 | –
8 | C[C@]12CC[C@@H]3c4ccc(C(=O)O)cc4CC[C@H]3[C@@H]1C[C@H](Cc1cccc(C(N)=O)c1)[C@@H]2O | 3 | 5 | > 30 | –
9 | C[C@]12CC[C@@H]3c4ccc(O)cc4CC[C@H]3[C@@H]1C[C@H](Cc1cccc(C(N)=O)c1)[C@@H]2O | 72 | > 30 | > 30 | IC50 (Cytochrome P450 3A4): 1500 nM; inhibition [6]: 0%; inhibition [7]: 6%; inhibition [8]: 0%
10 | C[C@]12CC[C@@H]3c4ccc(CCc5ccccc5)cc4CC[C@H]3[C@@H]1C[C@H](Cc1cccc(C(N)=O)c1)[C@@H]2O | 17 | – | – | percent proliferation above basal control at 0.1 µM (T47D [4]): 0%; % proliferation above basal control (0% = control) at 1 µM (T47D [5]): 0%
11 | CN(C)C(=O)c1ccc2c(c1)CC[C@@H]1[C@@H]2CC[C@]2(C)[C@@H](O)[C@@H](Cc3cccc(C(N)=O)c3)C[C@@H]12 | 1 | 5 | 15 | –
12 | CCCCCCCN(C)[C@H]1CC[C@H]2C3CC[C@H]4NC(=O)CC[C@]4(C)[C@H]3CC[C@]12C (stereo partly drawn) | – | – | – | inhibition [8]: 81%
13 | CCc1ccc2c(c1)CC[C@@H]1[C@@H]2CC[C@]2(C)[C@@H](O)[C@@H](Cc3cccc(C(N)=O)c3)C[C@@H]12 | 6 | 0 | 0 | –
14 | CCCN(CC)Cc1ccc2c(c1)CC[C@@H]1[C@@H]2CC[C@]2(C)[C@@H](O)[C@@H](Cc3cccc(C(N)=O)c3)C[C@@H]12 | 14 | 0 | 0 | –

More lines, main results first:

Row | inhibition [2] [%] | Compound | percent proliferation above basal control at 0.1 µM (MCF7 [1]) [%] | percent proliferation above basal control at 1 µM (MCF7 [3]) [%] | further results
15 | 11 | CNC(=O)Cc1ccc2c(c1)CC[C@@H]1[C@@H]2CC[C@]2(C)[C@@H](O)[C@@H](Cc3cccc(C(N)=O)c3)C[C@@H]12 | 0 | 0 | –
16 | 12 | C[C@]12CC[C@@H]3c4ccc(CCCl)cc4CC[C@H]3[C@@H]1C[C@H](Cc1cccc(C(N)=O)c1)[C@@H]2O | – | – | percent proliferation above basal control at 0.1 µM (T47D [4]): 0%; % proliferation above basal control (0% = control) at 1 µM (T47D [5]): 0%
17 | 20 | C[C@]12CC[C@@H]3c4ccc(CCCO)cc4CC[C@H]3[C@@H]1C[C@H](Cc1cccc(C(N)=O)c1)[C@@H]2O | – | – | percent proliferation above basal control at 0.1 µM (T47D [4]): 0%; % proliferation above basal control (0% = control) at 1 µM (T47D [5]): 5%
18 | 36 | C[C@]12CC[C@@H]3c4ccc(B(O)O)cc4CC[C@H]3[C@@H]1C[C@H](Cc1cccc(C(N)=O)c1)[C@@H]2O | > 30 | > 30 | –
19 | 7 | C[C@]12CC[C@@H]3c4ccc(CC(=O)O)cc4CC[C@H]3[C@@H]1C[C@H](Cc1cccc(C(N)=O)c1)[C@@H]2O | 0 | 5 | –
20 | 3 | C[C@]12CC[C@@H]3c4ccc(C(=O)N5CCCC5)cc4CC[C@H]3[C@@H]1C[C@H](Cc1cccc(C(N)=O)c1)[C@@H]2O | 0 | 0 | –
21 | 54 | C[C@]12CC[C@@H]3c4ccc(CCI)cc4CC[C@H]3[C@@H]1C[C@H](Cc1cccc(C(N)=O)c1)[C@@H]2O | – | – | percent proliferation above basal control at 0.1 µM (T47D [4]): 0%; % proliferation above basal control (0% = control) at 1 µM (T47D [5]): 0%
22 | 10 | CCCN(CC)C(=O)c1ccc2c(c1)CC[C@@H]1[C@@H]2CC[C@]2(C)[C@@H](O)[C@@H](Cc3cccc(C(N)=O)c3)C[C@@H]12 | 0 | 0 | –
23 | 19 | CN(C)Cc1ccc2c(c1)CC[C@@H]1[C@@H]2CC[C@]2(C)[C@@H](O)[C@@H](Cc3cccc(C(N)=O)c3)C[C@@H]12 | 0 | 0 | –
24 | 2 | C[C@]12CC[C@@H]3c4ccc(C(N)=O)cc4CC[C@H]3[C@@H]1C[C@H](Cc1cccc(C(N)=O)c1)[C@@H]2O | 0 | 15 | –
